Measurements: article PMC4047138 (Pharmacological research : the official journal of the …, 2013)
Entries after “also recorded” stand apart in the source; their conditions may differ.

Key:
[1] = molecular target: T1, hV2R[L^83Q] (Homo sapiens, UniProt P30518, L83Q); test: hV2R[L^83Q] pharmacoperone assay; format: cell-based; conditions: for LOPAC Screen Average % Response +/- Std Dev: single concentration of 6 μM (0.4% DMSO), SR121463 as positive control, -Dox
[2] = test system: hV2R[L^83Q] cells in the presence of doxycycline; test: counter screen: same hV2R[L^83Q] HeLa cells incubated with doxycycline 36 hours; format: cell-based; conditions: Homo sapiens, read-out: EC50 (μM) +Dox
Summary of the method: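 HeLa line expressing hV2R[L83Q] under a tetracycline-regulated (TET-off) transactivator. Cells are pretreated with compound, challenged with an EC100 dose of vasopressin, lysed, and cAMP is read by cAMP-Glo luminescence. […] The −Dox run expresses the mutant. The +Dox counter screen adds doxycycline 36 hours before assay, shutting off mutant expression.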

[3] = test system: GnRHR[E^90K]; conditions: mouse, in vivo; cited from earlier work
[4] = molecular target: T1, hV2R[L^83Q]; conditions: pre-treatment with 100 nM, absence of Dox, 384-well; cited from earlier work

| LOPAC Screen Average % Response +/- Std Dev [1] | Structure (SMILES) | EC50 [2] [µM] | other results |
| --- | --- | --- | --- |
| 104+/−0% | C=C[C@@]1(C)CC(=O)[C@]2(O)[C@@]3(C)[C@@H](O)CCC(C)(C)[C@@H]3[C@H](O)[C@H](OC(C)=O)[C@@]2(C)O1 [Forskolin] | 0.59 | – |
| – | Cc1cc(C)cc(-c2[nH]c3ccc(C(C)(C)C(=O)N4CC5CCC4CC5)cc3c2[C@H](C)CNCCc2ccncc2)c1 [IN3, (2S)-2-[5-[2-(2-azabicyclo[2.2.2]oct-2-yl)-1,1-dimethyl-2-oxoethyl]-2-(3,5-dimethylphenyl)-1H-indol-3-yl]-N-(2-pyridin-4-ylethyl)propan-1-amine] | – | testis weight / size [3]: increased testis size; also recorded: markedly increased |
| 74+/−2% | Cc1ccccc1N1CCN(S(=O)(=O)C[C@]23CC[C@H](C[C@@H]2NC(=O)[C@@H](N)CCS(C)(=O)=O)C3(C)C)CC1 [L-368,899] | – | – |
| – | O=C1c2c(O)ccc(O)c2C(=O)c2c(NCCNCCO)ccc(NCCNCCO)c21 [Mitoxantrone] | > 25 | – |
| – | CCOc1ccc2c(c1)C1(CCC(OCCN3CCOCC3)CC1)C(=O)N2S(=O)(=O)c1ccc(C(=O)NC(C)(C)C)cc1OC (stereo not shown) [SR121463] | – | signal-to-background ratio (S/B) ([1]; -Dox assay, n=4): ~7; cAMP response to vasopressin challenge after pharmacoperone pre-treatment [4]: robust cAMP response |
